Screening results: PubChem BioAssay, The Scripps Research Institute Molecular Screening Center
DDE Tn6 FP inh = inhibitors of Tn6 peptide binding to human fibrin DD(E). inhibition, % at 8.3 µM. Fibrin DD(E) TRITC-Tn6 fluorescence polarization displacement. AID 720509. 370,000 compounds, 0.21% hits;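 active = inhibition above a per-campaign cutoff: mean of compounds within control limits plus 3 SD, cut at about 15% in these data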;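 note: 0% = median of all compound wells on the plate and 100% = blocking peptide control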
Target sequence (P02675 whole entry, looked up): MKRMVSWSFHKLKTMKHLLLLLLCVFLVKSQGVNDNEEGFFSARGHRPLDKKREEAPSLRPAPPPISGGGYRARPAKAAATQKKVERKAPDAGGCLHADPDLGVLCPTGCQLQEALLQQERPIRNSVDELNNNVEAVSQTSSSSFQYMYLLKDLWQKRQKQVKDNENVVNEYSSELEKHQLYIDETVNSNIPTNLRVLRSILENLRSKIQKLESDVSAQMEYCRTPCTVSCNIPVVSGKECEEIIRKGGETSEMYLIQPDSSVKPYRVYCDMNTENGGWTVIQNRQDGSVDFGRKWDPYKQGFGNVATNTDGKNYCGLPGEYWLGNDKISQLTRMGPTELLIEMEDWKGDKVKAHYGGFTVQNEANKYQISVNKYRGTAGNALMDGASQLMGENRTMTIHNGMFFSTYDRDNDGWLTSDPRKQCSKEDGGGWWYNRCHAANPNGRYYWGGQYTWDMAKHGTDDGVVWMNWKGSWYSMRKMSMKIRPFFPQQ
DDE Tn7 FP inh = DD(E)-Tn7 binding inhibition, primary FP screen; FP displacement of FITC-Tn7 peptide from fibrin DD(E); 0% = median of compound wells per plate; inhibition, % at 8.3 µM; P02675; 370,000 compounds, 0.13% hits;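 active = inhibition above the mean of compounds falling within the control limits plus 3 SD of them, cut at about 14% in these data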;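 note: 0% = plate median of compound wells and 100% = 10 µM Aha-Tn7 peptide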
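Assay system: Human fibrin DD(E) protein | Medium: Tris buffer with calcium and detergent, pH 7.8 | Reagent: 0.1 µM fluorescent Tn7 | Compound dosing: Single point at 8.3 µM | Times: 10 min preincubation, 3 h with tracer, room temperature | Detection: Fluorescence polarization of the labelled Tn7 tracer | Controls: Aha-Tn7 high control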
ASAP1 inh = blocks human ASAP1-stimulated Arf1 GTP hydrolysis; GDP FP detection; inhibition, % at 16.5 µM; 360,000 compounds, 0.19% hits; AID 624377; in the data active = inhibition above about 25%;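 note: 0% = vehicle with enzyme and substrate and 100% = no enzyme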
ARFGAP1 inhibitor = rat ARFGAP1 inhibition | Q62848 | Arfgap1-stimulated ARF1 GTP hydrolysis, GDP FP detection | inhibition, % at 16.5 µM | 360,000 compounds, 0.26% hits | AID 651572;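 active = inhibition above a per-plate limit, mean inhibition of low control wells plus 3 SD, cut at about 25% in these data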;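 note: 0% = DMSO wells with enzyme and 100% = wells lacking Arfgap1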
Target sequence (Q62848 1-136 limits assumed): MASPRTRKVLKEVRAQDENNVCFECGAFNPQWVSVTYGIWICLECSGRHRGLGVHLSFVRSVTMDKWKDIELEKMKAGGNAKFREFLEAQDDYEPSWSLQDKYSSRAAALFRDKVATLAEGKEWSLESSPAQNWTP
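Material: truncated rat Arfgap1 GAP domain; Incubation: compound-enzyme preincubation 20 min, reaction 120 min, detection 60 min, 25 °C; Read-out: percent inhibition of Arfgap1-stimulated GTP hydrolysis; Technique: FP, GDP Alexa 633 tracer displaced from anti-GDP antibody, 620/688 nm; Controls: No-Arfgap1 wells (100%) versus DMSO full-reaction wells (0%); Replication: single well per compound.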
DDE Tn7 confirm = DD(E)-Tn7 binding inhibition, FP confirmation. FP displacement of TRITC-Tn7 peptide from DD(E); 0% set at plate's compound-well median. inhibition, % at 8.3 µM. shares compounds with DDE Tn7 FP inh. 460 compounds, 5% hits. AID 720628;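 active = inhibition above the campaign cutoff, the mean of compounds within control limits plus 3 SD, cut at about 14% in these data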;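 note: 100% = median FP of high control wells holding Aha-Tn7 inhibitor peptide; displacers lower polarization since freed probe rises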
Tn7 DDE ctr = counter-screen hit for Tn7 peptide-fibrin DD(E) binding disruption | shares compounds with DDE Tn7 FP inh | TRITC-Tn7 probe displacement, fluorescence polarization | inhibition, % at 8.3 µM | 460 compounds, 3% hits;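 active = inhibition above the cutoff, the mean of compounds lying between the control bounds plus 3 SD of those compounds, cut at about 17% in these data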;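 note: 0% = median of compound sample wells and 100% = excess unlabeled Aha-Tn7 peptide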
DDE Tn6 FP ctr = counter-screen hit for Tn6 peptide-fibrin DD(E) binding disruption | inhibition, % at 8.3 µM | shares compounds with DDE Tn6 FP inh | 680 compounds, 2% hits | TRITC-Tn6 fluorescence polarization displacement; 0% = median of compound wells, not DMSO;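 active = inhibition above the mean of test compounds lying between the control limits plus 3 SD of those, cut at about 14% in these data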;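 note: 0% = median of compound wells and 100% = wells with Aha-Tn7 blocking peptide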
DDE Tn6 confirm = DD(E)-Tn6 binding inhibition, FP confirmation; shares compounds with DDE Tn6 FP inh; AID 720631; 680 compounds, 10% hits; inhibition, % at 8.3 µM; FP displacement of TRITC-Tn6 peptide from DD(E); 0% = per-plate median of test wells;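 active = inhibition above the mean of compounds lying within the control limits plus 3 SD, cut at about 16% in these data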;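 note: 100% = high control wells holding a competing inhibitor peptide at 10 µM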
The depositor's hits bear a star; · = no result given. Compounds with a hit are over-represented: about 0.74% of the library has one in this group of screens.

SMILES | DDE Tn6 FP inh | DDE Tn7 FP inh | ASAP1 inh | ARFGAP1 inhibitor | DDE Tn7 confirm | Tn7 DDE ctr | others
O=C(NCCC(=O)N1CCN(c2ccccn2)CC1)c1ccc([N+](=O)[O-])cc1 | 1 | 15* | -7 | -3 | -4 | -17
O=C(c1ccccc1C(F)(F)F)N1CCC(Oc2cccnc2)CC1 | -7 | -4 | · | · | · | ·
CCc1ccc2[nH]c(C)c(CN3CCCCCC3)c(=O)c2c1 | -4 | 5 | -6 | 0 | · | ·
COc1ccccc1N1CCN(C(=O)c2oc3ccc(F)cc3c2C)CC1 | -4 | 16* | 0 | 8 | 0 | -1
Cc1cccc(NC(=O)C2CCN(S(=O)(=O)c3ccc4ccccc4c3)CC2)n1 | -9 | 13 | 5 | -7 | · | ·
O=C1C=C(N2CCOCC2)c2cccc3cccc1c23 | 31* | 25* | -1 | 5 | 7 | 8 | DDE Tn6 FP ctr=7;DDE Tn6 confirm=8
CCOc1cc(C(C(=O)NCC2CCCO2)N(C(=O)Cn2nnc3ccccc32)c2ccc(NC(C)=O)cc2)ccc1O (stereo unspecified) | 1 | 31* | 1 | -1 | -2 | -7
COc1ccc(Cl)cc1C(=O)OCC(=O)N(CC(C)C)c1c(N)n(Cc2ccccc2)c(=O)[nH]c1=O | 3 | 11 | -12 | -2 | · | ·
COCCN1CCCC(CNCc2cn(C)nc2-c2ccc(Oc3ccccc3)cc2)C1 (stereo unspecified) | 2 | 15* | -6 | 5 | -3 | -6
O=C1C=C(NNC(=O)c2ccncc2)CC(c2ccccc2)C1 (stereo unspecified) | 5 | 29* | -6 | 8 | -7 | -15
COCCn1c2nc(=O)n(-c3ccccc3)c(=O)c-2nc2ccccc21 | 2 | 51* | 18 | -1 | 26* | -1
COC(=O)[C@H](C)N(Cc1cn(Cc2ccccc2)nn1)S(=O)(=O)c1ccccc1Br | 5 | -12 | · | · | · | ·
O=C(CSc1nc2ccccc2s1)N1CCOCC1 | 4 | -7 | 1 | 2 | · | ·
COc1ccc(/C=C2/SC(=O)N(CCC(=O)Nc3ccc(C)cc3)C2=O)cc1OC | 0 | -1 | 4 | 1 | · | ·
COC(=O)C(CCSC)NC(=O)c1cc2c(n(-c3ccccc3)c1=O)CCCC2=O (stereo unspecified) | 8 | 15* | -8 | 1 | 6 | 1
O=C(O)C1Nc2c(C(F)(F)F)ccc(Cl)c2C2C=CCC12 (stereo unspecified) | 6 | 10 | 8 | -2 | · | ·
CN(C(=O)NC1CCCCC1)[C@H]1C[C@H]2c3[nH]c4ccccc4c3CCN2C(=O)[C@H]1CO | -2 | 11 | 1 | -9 | · | ·
N#CC1=C(N)Oc2ccc3ccc(O)cc3c2C1c1ccsc1 (stereo unspecified) | 169* | 23* | -6 | 22 | 8 | 38* | DDE Tn6 FP ctr=8;DDE Tn6 confirm=38*
COc1ccc(/C=C/S(=O)(=O)NCCc2ccccc2)c(CNC(=O)OC(C)(C)C)c1 | 3 | 5 | · | · | · | ·
O=c1c2ccccc2n(Cc2ccno2)n1[C@@H](Cc1ccccc1)Cn1cc(-c2ccc(-c3ccccc3)cc2)nn1 | -1 | 4 | · | · | · | ·
COc1ccc2c(c1)CO[C@H]([C@H](O)COC(C)=O)[C@H]2/C=C/c1ccccc1 | -5 | 15* | · | · | 10 | 5
CCOC(=O)C1=C(C)Nc2ccccc2N/C1=N\S(=O)(=O)c1cccc(Cl)c1 | 0 | 16* | 13 | 0 | 7 | -1
O=C1[C@H](Cc2ccccc2)NCC=CC[C@H](c2ccco2)N1Cc1ccccc1 | -3 | 16* | 0 | 14 | 2 | -5
CN(C)c1ccc(C=Cc2nccc3ccccc23)cc1 | 131* | 30* | 0 | 4 | 2 | 54* | DDE Tn6 FP ctr=2;DDE Tn6 confirm=54*
Cc1cc2cc(CNC(=O)Cc3ccc([N+](=O)[O-])cc3)ccc2n1C | 17* | 2 | 4 | 3 | · | · | DDE Tn6 FP ctr=0;DDE Tn6 confirm=6
SMILES | DDE Tn6 FP inh | DDE Tn7 FP inh | ASAP1 inh | ARFGAP1 inhibitor | DDE Tn7 confirm | Tn7 DDE ctr | others
COC(=O)[C@]12C[C@H](CC(=O)NCCCCc3ccccc3)C(=O)N(CCc3ccc(OC)c(OC)c3)C1=C[C@H](C(C)(C)C)O[C@@H]2C | -4 | -3 | · | · | · | ·
NS(=O)(=O)c1ccc(CNC(=O)Cc2ccccc2[N+](=O)[O-])cc1 | 2 | 15* | -2 | -8 | 0 | 2
O=C1C(N2CCOCC2)=Cc2cccc3cccc1c23 | 38* | 22* | -2 | 2 | 0 | 16* | DDE Tn6 FP ctr=0;DDE Tn6 confirm=16*
CCOC(=O)c1ccc(-c2c(-c3ccccc3OC)oc3ccccc23)cc1F | -1 | -5 | 1 | -1 | · | ·
COc1ccc(CNC(=O)C[C@H]2C[C@H](C(=O)N3CCOCC3)[C@@]3(C)c4[nH]c5cc(-c6ccco6)ccc5c4CCN3C2=O)cc1OC | 115* | 46* | 3 | 0 | 2 | 1 | DDE Tn6 FP ctr=2;DDE Tn6 confirm=1
CCOC(=O)NC(=O)/C(C#N)=C\Nc1sccc1C(=O)OC | 16* | 17* | 0 | 1 | 1 | 2 | DDE Tn6 FP ctr=1;DDE Tn6 confirm=2
Nn1c(SCC(=O)NC2CCCCC2)nnc1-c1cc(-c2ccc(Cl)cc2)n[nH]1 | -1 | -1 | · | · | · | ·
CCN(CC)C(=O)N1CCN(C)CC1 | 7 | 15* | -5 | -13 | 0 | 2
O=C(O)c1ccc(NC(=O)c2cccc(S(=O)(=O)Nc3ccc(C(=O)O)cc3)c2)cc1 | 5 | -3 | -8 | -15 | · | ·
CC(C)c1nc(C#N)c(NCCCn2ccnc2)o1 | 4 | -6 | 5 | -29 | · | ·
O=C(C1CCN(c2ncnc3c2sc2cccc(F)c23)CC1)N1CCN(Cc2ccc(F)cc2)CC1 | 2 | 8 | · | · | · | ·
O=C(NC1CCCCN(Cc2cccc(C(F)(F)F)c2)C1=O)c1ccc(F)c(F)c1 (stereo unspecified) | -1 | -4 | · | · | · | ·
N#CC1=C(N)Oc2n[nH]c(-c3ccc(F)cc3)c2C1c1cccc(OC(=O)N2CCOCC2)c1 (stereo unspecified) | 7 | 15* | -6 | -3 | 5 | -3
O=C(Nc1ccc2ccccc2c1)NC1CCCCN(Cc2ccc(Cl)cc2)C1=O (stereo unspecified) | 2 | 1 | · | · | · | ·
Nc1cnccc1C(=O)O | 46* | 14* | 1 | 2 | -2 | -3 | DDE Tn6 FP ctr=-2;DDE Tn6 confirm=-3
COCCCN1C(=O)[C@H](CC(=O)NCc2ccccc2)[C@]2(C(=O)OC)CCCCC=C12 | -2 | 2 | · | · | · | ·
CCC(NC(=O)c1ccc2c(c1)c(C)c(C)n2Cc1ccc(-c2ccccc2C#N)cc1)c1ccccc1 (stereo unspecified) | -7 | -4 | · | · | · | ·
O=C(COC(=O)CNC(=O)c1cccs1)Nc1ccc(C(F)(F)F)cc1[N+](=O)[O-] | 7 | 15* | -7 | -10 | -2 | -2
Cc1onc(C(=O)Nc2sc3c(c2C(N)=O)CCCC3)c1[N+](=O)[O-] | 1 | 16* | -14 | -14 | 3 | 0
